Results as given in ChEMBL document CHEMBL4251664, “Biocompatible Boron-Containing Prodrugs of Belinostat for the Potential Treatment of Solid Tumors” (ACS Med Chem Lett, 2018).

What was measured:
[1] = target: T1, Protein deacetylase HDAC6 (Homo sapiens, UniProt Q9UBN7); assay: Inhibition of human HDAC6 using RHKK(Ac)AMC as substrate
T1 sequence (Q9UBN7 whole entry): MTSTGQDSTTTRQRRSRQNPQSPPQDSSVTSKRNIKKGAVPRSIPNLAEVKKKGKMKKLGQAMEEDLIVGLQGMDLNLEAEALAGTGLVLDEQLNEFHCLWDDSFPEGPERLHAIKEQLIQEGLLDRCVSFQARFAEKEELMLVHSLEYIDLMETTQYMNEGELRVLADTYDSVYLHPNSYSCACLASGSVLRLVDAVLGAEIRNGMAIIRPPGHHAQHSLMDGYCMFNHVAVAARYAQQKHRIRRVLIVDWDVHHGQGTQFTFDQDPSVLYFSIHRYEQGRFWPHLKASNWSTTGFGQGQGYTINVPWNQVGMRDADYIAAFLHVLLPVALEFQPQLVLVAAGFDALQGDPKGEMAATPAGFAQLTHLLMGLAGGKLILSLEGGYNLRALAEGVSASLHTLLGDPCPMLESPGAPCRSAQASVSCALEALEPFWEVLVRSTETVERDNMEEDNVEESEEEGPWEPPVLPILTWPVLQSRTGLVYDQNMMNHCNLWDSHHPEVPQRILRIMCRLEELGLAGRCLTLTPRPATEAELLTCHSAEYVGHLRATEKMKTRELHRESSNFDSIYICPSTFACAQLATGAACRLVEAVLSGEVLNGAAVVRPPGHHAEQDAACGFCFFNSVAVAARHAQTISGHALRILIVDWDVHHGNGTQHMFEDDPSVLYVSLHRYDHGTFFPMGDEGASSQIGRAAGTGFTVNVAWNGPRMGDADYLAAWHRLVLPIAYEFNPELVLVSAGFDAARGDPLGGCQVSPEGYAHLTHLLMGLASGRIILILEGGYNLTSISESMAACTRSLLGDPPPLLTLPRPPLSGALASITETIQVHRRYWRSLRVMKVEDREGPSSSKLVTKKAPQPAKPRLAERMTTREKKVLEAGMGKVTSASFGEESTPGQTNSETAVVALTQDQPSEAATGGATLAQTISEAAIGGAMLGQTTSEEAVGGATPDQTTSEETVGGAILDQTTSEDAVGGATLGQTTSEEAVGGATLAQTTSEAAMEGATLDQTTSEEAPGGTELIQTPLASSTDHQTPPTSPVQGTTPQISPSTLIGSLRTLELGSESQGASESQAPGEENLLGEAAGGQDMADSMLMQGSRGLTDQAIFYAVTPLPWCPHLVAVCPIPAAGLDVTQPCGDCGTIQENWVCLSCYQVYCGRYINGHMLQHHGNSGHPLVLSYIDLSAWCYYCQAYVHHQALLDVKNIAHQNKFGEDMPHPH

MDA-MB-231 [2] = assay: Prodrug conversion in human MDA-MB-231 cells assessed as (E)-4-((3-(3-(N-phenylsulfamoyl)phenyl)acrylamidooxy)methyl)phenylboronic acid level after 1 day by UHPLC-MS/MS analysis; assay type: ADME, cell-based; settings: mda-mb-231, 24 h
In short: (§1)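 MDA-MB-231 or HeLa cells were incubated with the pinacol boronate prodrug, and culture medium was sampled daily from day 1 to day 6. The prodrug, boronic acid forms and belinostat were separated, identified and quantified by HPLC coupled to an Orbitrap mass spectrometer. Results are in ng/mL as mean ± SEM of triplicate experiments.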

Mus musculus = assay: Toxicity in ovariectomized nu/nu mouse implanted with human MCF7 cells assessed as effect on body weight at 10 mg/kg, sc administered once daily for 22 days; assay type: organism-based; settings: in vivo, 528 h
In short: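 MCF-7 xenograft in mice, dosed 10 mg/kg/day by subcutaneous injection alongside a vehicle group. Treatment ran 22 days. Body weights were compared with the vehicle group, and tumour volume was measured over the same period. At the end, mice were sacrificed and tumours removed.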

MDA-MB-231 [3] = assay: Prodrug conversion in human MDA-MB-231 cells assessed as (E)-4-((3-(3-(N-phenylsulfamoyl)phenyl)acrylamidooxy)methyl)phenylboronic acid level after 3 days by UHPLC-MS/MS analysis; assay type: ADME, cell-based; settings: mda-mb-231, 72 h; in short: as §1
MDA-MB-231 [4] = assay: Prodrug conversion in human MDA-MB-231 cells assessed as (E)-4-((3-(3-(N-phenylsulfamoyl)phenyl)acrylamidooxy)methyl)phenylboronic acid level after 5 days by UHPLC-MS/MS analysis; assay type: ADME, cell-based; settings: mda-mb-231, 120 h; in short: as §1
MDA-MB-231 [5] = assay: Prodrug conversion in human MDA-MB-231 cells assessed as belinostat level after 5 days by UHPLC-MS/MS analysis; assay type: ADME, cell-based; settings: mda-mb-231, 120 h; in short: as §1
MCF7 [6] = assay: Antitumor activity against human MCF7 cells implanted in ovariectomized nu/nu mouse assessed as tumor weight at 10 mg/kg, sc administered once daily for 22 days measured post last dose (reference value: 743 +/- 142 mg); assay type: functional
MDA-MB-231 [7] = assay: Prodrug conversion in human MDA-MB-231 cells assessed as (E)-4-((3-(3-(N-phenylsulfamoyl)phenyl)acrylamidooxy)methyl)phenylboronic acid level after 6 days by UHPLC-MS/MS analysis; assay type: ADME, cell-based; settings: mda-mb-231, 144 h; in short: as §1
MCF7 [8] = assay: Antitumor activity against human MCF7 cells implanted in ovariectomized nu/nu mouse assessed as tumor volume at 10 mg/kg, sc administered once daily for 22 days measured on day 12 during compound dosing (reference value: 869 +/- 173 mm3); assay type: functional
HeLa [9] = assay: Prodrug conversion in human HeLa cells assessed as (E)-4-((3-(3-(N-phenylsulfamoyl)phenyl)acrylamidooxy)methyl)phenylboronic acid level after 1 day by UHPLC-MS/MS analysis; assay type: ADME, cell-based; settings: 24 h; in short: as §1
HeLa [10] = assay: Antiproliferative activity against human HeLa cells after 72 hrs by resazurin dye based fluorescence assay; assay type: functional, cell-based
HeLa [11] = assay: Prodrug conversion in human HeLa cells assessed as belinostat level after 3 days by UHPLC-MS/MS analysis; assay type: ADME, cell-based; settings: 72 h; in short: as §1
SK-MEL-28 = assay: Antiproliferative activity against human SK-MEL-28 cells after 72 hrs by resazurin dye based fluorescence assay; assay type: functional, cell-based; settings: SK-MEL-28, 72 h

- EC50 [1]: 20200 nM
- Drug metabolism (MDA-MB-231 [2]): 331.8 ng/mL
- Drug metabolism (MDA-MB-231 [3]): 246.9 ng/mL
- Drug metabolism (MDA-MB-231 [4]): 145.8 ng/mL
- Drug metabolism (MDA-MB-231 [5]): 28.5 ng/mL
- Drug metabolism (MDA-MB-231 [7]): 130.9 ng/mL
- Drug metabolism (HeLa [9]): 282.7 ng/mL
- IC50 (HeLa [10]): 273 nM
- Drug metabolism (HeLa [11]): 13.4 ng/mL
- IC50 (SK-MEL-28): 678 nM
SMILES: CC1(C)OB(c2ccc(CONC(=O)/C=C/c3cccc(S(=O)(=O)Nc4ccccc4)c3)cc2)OC1(C)C
- Activity (Mus musculus): Non-Toxic
- Activity (MCF7 [6]): 109 mg
- Activity (MCF7 [8]): 153 mm3
